18 molecules from ChEMBL document CHEMBL1135776, “Benzo- and cyclohexanomazindol analogues as potential inhibitors of the cocaine binding site at the dopamine transporter” (J Med Chem, 2002) can be followed below.

Assay [1] concerns the target T1, Sodium-dependent dopamine transporter (Homo sapiens, UniProt Q01959). In words: (§1) Ratio of the IC50 value of Mazindol to that in guinea pig was determined. It counts as functional. To be noted: Cavia porcellus; target entry is the homologue from another species.
In assay [2] the target is T2, Sodium-dependent noradrenaline transporter (Homo sapiens, UniProt P23975). The experiment in a line: Inhibition of [125I]- RTI -55 binding at the Norepinephrine transporter sites on HEK-hNET cells. Format: cell-based. In a few lines: (§2)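 Membranes from HEK293 cells expressing hDAT, hSERT or hNET (about 10–15 μg protein) preincubated 10 min with compound in Krebs-HEPES pH 7.4 containing pargyline, tropolone and ascorbate. Then [125I]RTI-55 (40–80 pM final) added, 90 min at 25 °C, filtration. […] Duplicates, two or three experiments; IC50 converted to Ki by Cheng-Prusoff.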

For assay [3], the system named is HEK293. In words: Ability to block the uptake of [3H]NE (norepinephrine) in HEK-hNET cells. It counts as functional, cell-based. The conditions noted are these: Homo sapiens.
In assay [4] the test system is HEK293. In words: Ability to block the uptake of [3H]- 5- HT(serotonin) in HEK-hSERT cells. It counts as functional, cell-based. The conditions noted are these: Homo sapiens.
The target in assay [5] is Sodium-dependent serotonin transporter (Homo sapiens, UniProt P31645). In words: Inhibition of [125I]- RTI -55 binding at the Serotonin transporter sites on HEK-hSERT cells. It counts as cell-based. The method in brief:
as §2

For assay [6], the system named is HEK hDAT. In words: Ratio of the IC50 against DAT in HEK hDAT cells to that of guinea pig striatal membranes. Format: cell-based.
Assay [7] has as its system HEK293. In words: Ability to block the uptake of [3H]- DA(dopamine) in HEK-hDAT cells. It counts as functional, cell-based. The conditions noted are these: Homo sapiens.
Assay [8] addresses T1, Sodium-dependent dopamine transporter. In words: Inhibition of [125I]- RTI -55 binding at the Dopamine transporter sites on HEK-hDAT cells. Format: cell-based. The method in brief: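 Membranes from HEK293 cells expressing hDAT, hSERT or hNET (about 10–15 μg protein) preincubated 10 min with compound in Krebs-HEPES pH 7.4 containing pargyline, tropolone and ascorbate. Duplicates, two or three experiments; IC50 converted to Ki by Cheng-Prusoff.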

Assay [9] deals with HEK hDAT. In words: Ratio of the IC50 against DAT in HEK hDAT cells to that of rat striatal membranes. Format: cell membranes. To be noted: Membrane.
Assay [10] concerns the target Monoamine transporters; Norepinephrine & dopamine (Homo sapiens) (UniProt Q01959+P23975). In words: Selectivity ratio as ratio of IC50 value against NET to that of DAT. Format: protein assay.
Assay [11] can be described thus: Discrimination ratio against SERT as ratio of IC50 to that of Ki uptake to SERT. It counts as functional. The method in brief: (§3)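 Ratio of uptake IC50 in transporter-expressing HEK293 cells to [125I]RTI-55 binding Ki at the same human transporter (DAT, SERT or NET). Both were measured in this work: uptake with 20 nM [3H]amine for 10 min at 25 °C, binding for 90 min at 25 °C.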

Assay [12] can be described thus: Discrimination ratio against DAT as ratio of IC50 to that of Ki uptake to DAT. Format: functional. In a few lines: as §3
In assay [13] the target is Monoamine transporters; serotonin & dopamine (Homo sapiens) (UniProt P31645+Q01959). In words: Selectivity ratio as ratio of IC50 value against SERT to that of DAT. Format: protein assay.
A short description of assay [14]: Ratio of the IC50 against DAT in rat striatal membranes to that of guinea pig striatal membranes. Format: cell membranes. The conditions noted are these: Membrane.
Assay [15] is described as follows: Discrimination ratio against NET as ratio of IC50 to that of Ki uptake to NET. Format: functional. In a few lines:
as §3

Assay [16] in a line: as §1. It counts as functional.
The target of assay [17] is T2, Sodium-dependent noradrenaline transporter. In words: Displacement of [125I]RTI-55 from human Norepinephrine transporter expressed in HEK cells. Format: cell-based, HEK293. In a few lines: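 Membranes from HEK293 cells expressing hNET, about 10–15 μg protein per tube. Compounds diluted from 10 mM DMSO stock, preincubated 10 min, then 40–80 pM [125I]RTI-55 added, 90 min at 25 °C in Krebs-HEPES pH 7.4. […] GF/C filtration; two or three experiments in duplicate; IC50 converted to Ki by Cheng-Prusoff.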
(Displacement assays read how much labelled ligand stays bound in the presence of the test substance.)

For assay [18], the target named is Sodium-dependent dopamine transporter (Rattus norvegicus, UniProt P23977). The experiment in a line: Ability to displace [3H]WIN-35428 from dopamine transporter on rat striatal membrane. In a few lines: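 Rat (male Sprague–Dawley, 200–225 g) striatal membranes in modified Krebs-HEPES pH 7.4; 2.5 mg tissue (wet weight) per tube with 1.5 nM [3H]WIN 35,428. Membranes preincubated 5 min with test compound, then incubated 60 min on ice. Nonspecific binding defined with 0.1 mM cocaine. Filtration over BSA-soaked GF/B filters, scintillation counting; triplicate samples.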
Chain of Sodium-dependent dopamine transporter (Rattus norvegicus, UniProt P23977) (P23977 whole entry): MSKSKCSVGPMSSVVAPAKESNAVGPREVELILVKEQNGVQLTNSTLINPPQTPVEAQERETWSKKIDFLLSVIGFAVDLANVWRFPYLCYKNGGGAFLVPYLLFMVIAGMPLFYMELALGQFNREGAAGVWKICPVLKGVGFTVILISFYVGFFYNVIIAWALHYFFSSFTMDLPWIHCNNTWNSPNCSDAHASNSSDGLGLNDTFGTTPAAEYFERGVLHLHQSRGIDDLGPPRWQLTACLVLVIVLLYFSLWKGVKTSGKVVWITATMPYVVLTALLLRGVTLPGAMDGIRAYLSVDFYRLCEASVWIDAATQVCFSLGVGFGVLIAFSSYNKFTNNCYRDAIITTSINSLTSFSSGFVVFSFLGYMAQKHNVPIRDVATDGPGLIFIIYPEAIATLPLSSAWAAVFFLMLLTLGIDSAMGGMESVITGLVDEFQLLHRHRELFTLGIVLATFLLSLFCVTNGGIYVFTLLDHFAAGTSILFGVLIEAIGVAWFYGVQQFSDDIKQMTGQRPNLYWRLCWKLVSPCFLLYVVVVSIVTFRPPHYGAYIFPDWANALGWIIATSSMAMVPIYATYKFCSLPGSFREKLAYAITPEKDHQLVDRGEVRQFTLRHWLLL

T1 sequence (Q01959 whole entry): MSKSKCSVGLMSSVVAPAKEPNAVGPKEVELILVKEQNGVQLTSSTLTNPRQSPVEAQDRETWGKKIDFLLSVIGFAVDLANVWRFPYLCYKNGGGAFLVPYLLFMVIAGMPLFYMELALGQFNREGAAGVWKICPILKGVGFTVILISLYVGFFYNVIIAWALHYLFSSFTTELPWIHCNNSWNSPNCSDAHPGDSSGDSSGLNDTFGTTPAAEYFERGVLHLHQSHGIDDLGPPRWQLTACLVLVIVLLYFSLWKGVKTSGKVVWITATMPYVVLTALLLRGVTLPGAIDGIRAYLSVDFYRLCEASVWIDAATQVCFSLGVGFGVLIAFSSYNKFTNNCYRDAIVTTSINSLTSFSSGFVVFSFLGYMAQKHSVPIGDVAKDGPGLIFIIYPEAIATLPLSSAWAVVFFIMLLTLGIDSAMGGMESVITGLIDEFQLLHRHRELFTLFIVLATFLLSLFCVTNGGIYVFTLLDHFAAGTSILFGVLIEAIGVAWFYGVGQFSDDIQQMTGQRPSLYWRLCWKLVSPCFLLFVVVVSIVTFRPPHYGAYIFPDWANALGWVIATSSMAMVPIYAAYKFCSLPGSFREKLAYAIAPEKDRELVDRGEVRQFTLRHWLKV
Chain of Monoamine transporters; serotonin & dopamine (Homo sapiens) (P31645 whole entry, looked up): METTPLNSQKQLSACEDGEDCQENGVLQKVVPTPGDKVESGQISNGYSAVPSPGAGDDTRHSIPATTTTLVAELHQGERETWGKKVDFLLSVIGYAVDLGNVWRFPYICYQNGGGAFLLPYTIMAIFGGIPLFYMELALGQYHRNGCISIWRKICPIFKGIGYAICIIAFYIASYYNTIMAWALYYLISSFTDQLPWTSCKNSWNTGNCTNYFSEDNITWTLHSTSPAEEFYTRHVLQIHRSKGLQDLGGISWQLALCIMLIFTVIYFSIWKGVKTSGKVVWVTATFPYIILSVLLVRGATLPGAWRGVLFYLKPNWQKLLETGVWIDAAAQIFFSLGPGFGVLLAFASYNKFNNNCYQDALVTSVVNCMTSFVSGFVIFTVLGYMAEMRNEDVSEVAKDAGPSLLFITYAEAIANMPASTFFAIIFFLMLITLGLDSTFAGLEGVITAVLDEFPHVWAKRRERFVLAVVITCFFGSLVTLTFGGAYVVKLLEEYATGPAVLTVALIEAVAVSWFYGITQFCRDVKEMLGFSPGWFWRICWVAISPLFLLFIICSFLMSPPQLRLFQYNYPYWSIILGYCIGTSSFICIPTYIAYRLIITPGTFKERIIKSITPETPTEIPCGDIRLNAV
Chain of Monoamine transporters; serotonin & dopamine (Homo sapiens) (Q01959 whole entry, looked up): as the sequence (Q01959 whole entry) above
Chain of Sodium-dependent serotonin transporter (P31645 whole entry): as the sequence (P31645 whole entry, looked up) above
Chain of Monoamine transporters; Norepinephrine & dopamine (Homo sapiens) (P23975 whole entry, looked up): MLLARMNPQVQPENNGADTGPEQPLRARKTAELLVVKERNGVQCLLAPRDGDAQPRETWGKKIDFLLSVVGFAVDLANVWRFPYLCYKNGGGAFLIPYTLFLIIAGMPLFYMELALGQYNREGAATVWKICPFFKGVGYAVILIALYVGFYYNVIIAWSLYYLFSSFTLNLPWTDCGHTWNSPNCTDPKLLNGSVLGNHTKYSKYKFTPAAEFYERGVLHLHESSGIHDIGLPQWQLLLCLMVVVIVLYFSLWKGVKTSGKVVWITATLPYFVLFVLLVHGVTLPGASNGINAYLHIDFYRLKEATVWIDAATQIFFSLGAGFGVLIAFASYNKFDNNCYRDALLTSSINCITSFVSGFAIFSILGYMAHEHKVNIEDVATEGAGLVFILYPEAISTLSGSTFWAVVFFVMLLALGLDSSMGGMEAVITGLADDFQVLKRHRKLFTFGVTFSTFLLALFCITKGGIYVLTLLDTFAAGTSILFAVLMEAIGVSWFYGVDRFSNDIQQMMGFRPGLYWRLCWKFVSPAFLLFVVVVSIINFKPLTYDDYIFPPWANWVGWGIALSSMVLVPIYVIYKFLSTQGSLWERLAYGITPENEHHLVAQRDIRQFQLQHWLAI
Chain of Monoamine transporters; Norepinephrine & dopamine (Homo sapiens) (Q01959 whole entry, looked up): as the sequence (Q01959 whole entry) above
T2 sequence (P23975 whole entry): as the sequence (P23975 whole entry, looked up) above

For the molecule `OC1(c2ccc(Cl)cc2)c2ccccc2C2=Nc3ccccc3CN21` (stereo not drawn), the Ratio in assay [1] is < 0.02.

The term Ki denotes a measure of affinity in units of concentration, obtained from inhibition or displacement. Read a low Ki as higher affinity. What is called IC50 is the concentration that gives 50% inhibition. Low readings indicate greater potency in that assay, high ones weaker potency in that assay. Consider `OC1(c2ccc(Cl)cc2)c2ccccc2C2=NCCN21` (stereo not drawn) [MAZINDOL], for which the inhibitory constant (Ki) in assay [2] turned out to be 18 nM; in assay [5], 50 nM. Moreover, the half-inhibitory concentration (IC50) is 4.9 nM with HEK293 [3] and 94 nM with HEK293 [4].

As for `OC1(c2cccc3ccccc23)c2ccccc2C2=NCCN21` (stereo not drawn), the Ratio in assay [1] worked out at 0.02.

Take `OC1(c2ccc3ccccc3c2)c2ccc3ccccc3c2C2=NCCN21` (stereo not drawn): the Ratio in the assay with HEK hDAT [6] was 0.9; with HEK hDAT [9] it was 0.07; in assay [10] it was 1.9; in assay [1], 13; in assay [11], 34; in assay [12], 311. The Ratio is 3.9 in assay [13], 11.6 in [14] and 7 in assay [15]. Moreover, the concentration for half-maximal inhibition (IC50) in the assay with HEK293 [7] was determined as 880 nM; in the assay on HEK293 [3] it was 38 nM; in the assay with HEK293 [4] it was 370 nM. For the same molecule, the Ki in [2] amounted to 5.2 nM; in assay [8] it was 2.83 nM; in [5] it was 11 nM.

Consider `OC1(c2ccc3ccccc3c2)c2c(c3ccccc3c3ccccc23)C2=NCCN21` (stereo not drawn), for which, in assay [16], the Ratio was <0.02.

With `OC1(c2ccc(Cl)cc2)c2c(ccc3ccccc23)C2=NCCN21` (stereo not drawn), in assay [1], the Ratio amounted to 0.2.

Turning to `OC1(c2ccc(Cl)cc2)c2ccccc2C2=NCCCN21` (stereo not drawn), the concentration for half-maximal inhibition (IC50) was found to be 3.7 nM in the assay with HEK293 [7], 4.9 nM in the assay with HEK293 [3] and 53 nM in the assay with HEK293 [4]. The Ki was found to be 1.7 nM in [8], 18.2 nM in [17] and 39 nM in assay [5]. Moreover, the Ratio in assay [10] amounted to 10.7; in assay [1], 10.1; in assay [11] it was 1.4; in assay [12] it was 2.2; in [13], 22.9; in [15], 0.3.

On to `OC1(c2ccc(Cl)cc2)c2c(c3ccccc3c3ccccc23)C2=NCCN21` (stereo not drawn), for which, in assay [16], the Ratio is given as <0.02.

With `OC1(c2ccc(Cl)cc2)c2ccccc2C2=N[C@H]3CCCC[C@@H]3N21` (stereo partly drawn), the Ratio was 56.3 in the assay with HEK hDAT [6]; 4.4 in the assay with HEK hDAT [9]; 4.1 in assay [10]; 15.8 in assay [1]; > 17 in assay [11]; 0.4 in [12]. For the same molecule, the Ratio in [13] is 3.9; in [14] it was 12.7; in assay [15], 0.5. The IC50 was 63 nM in the assay with HEK293 [7], 323 nM in the assay with HEK293 [3], 34.2 nM in assay [18] and > 10000 nM with HEK293 [4]. In addition, the figures for the Ki in assay [2], in [8] and in [5] were 690 nM, 152 nM and 600 nM, respectively.

For `OC1(c2ccc3c(c2)CCCC3)c2ccccc2C2=NCCN21` (stereo not drawn), the Ratio in assay [1] was < 0.02.

Turning to `OC1(c2ccc3ccccc3c2)c2ccccc2C2=NCCN21` (stereo not drawn), the Ratio amounted to 11 in the assay with HEK hDAT [6]; 1.9 in the assay on HEK hDAT [9]; 0.24 in [10]; 10.4 in assay [1]; 0.8 in assay [11]; 1.5 in [12]. Besides, the values for the Ratio in [13], in assay [14] and in [15] were 0.05, 5.7 and 0.4, respectively. Also, the results for the 50% inhibitory concentration (IC50) in the assay on HEK293 [7], in the assay on HEK293 [3] and with HEK293 [4] were 66 nM, 4.5 nM and 1.8 nM, respectively. Also, the figures for the Ki in assay [2], in [8] and in assay [5] were 11 nM, 45 nM and 2.3 nM, respectively.

With `OC1(c2ccc(Cl)cc2)c2ccccc2C2=N[C@@H]3CCCC[C@@H]3N21` (stereo partly drawn), the Ratio in assay [1] stood at 5.1.

As to `OC1(c2ccc(Cl)cc2)c2cc3ccccc3cc2C2=NCCN21` (stereo not drawn), the Ratio in [1] came out at 1.3.

Take `OC1(c2ccc(Cl)cc2)c2ccc3ccccc3c2C2=NCCN21` (stereo not drawn): the Ratio in the assay with HEK hDAT [6] was determined as 2.6; with HEK hDAT [9] it was 1.7; in [10] it was 1.2; in [1], 4; in assay [11], 14.3; in [12] it was 3.2. The Ratio was 8.2 in assay [13], 1.5 in assay [14] and 0.4 in assay [15]. The IC50 in the assay with HEK293 [7] was 85 nM; in the assay on HEK293 [3], 13 nM; in the assay with HEK293 [4], 3210 nM. In addition, the figures for the inhibitory constant (Ki) in [2], in assay [8] and in [5] were 33.4 nM, 27.2 nM and 224 nM, respectively.

As to `OC1(c2ccc(Cl)cc2)c2ccccc2-c2nc3ccccc3n21` (stereo not drawn), the Ratio in assay [1] was < 0.02.

`OC1(c2ccc(Cl)cc2)c2ccc3ccccc3c2C2=N[C@H]3CCCC[C@@H]3N21` (mixture of isomers): the Ratio in assay [1] is < 0.02.

With `OC1(c2ccc(Cl)cc2)c2ccccc2C2=NCc3ccccc3CN21` (stereo not drawn), the Ratio in [1] was < 0.02.

As for `OC1(c2ccc(Cl)cc2)c2ccc3ccccc3c2C2=NCCCN21` (stereo not drawn), the Ratio was found to be 1 in the assay on HEK hDAT [6]; 0.05 with HEK hDAT [9]; 2.6 in [10]; 20.3 in [1]; 127 in [11]; 182 in [12]. Also, the Ratio worked out at 2.8 in assay [13], 17.8 in assay [14] and 10 in assay [15]. The figures for the IC50 with HEK293 [7], with HEK293 [3] and with HEK293 [4] were 366 nM, 53 nM and 700 nM, respectively. Moreover, the Ki was found to be 5.3 nM in assay [2], 2.01 nM in assay [8] and 5.5 nM in assay [5].
